Experimental data reported in ChEMBL document CHEMBL1153955, “Indolylarylsulfones bearing natural and unnatural amino acids. Discovery of potent inhibitors of HIV-1 non-nucleoside wild type and resistant mutant strains reverse transcriptase and coxsackie B4 virus” (J Med Chem, 2009).

How the values were obtained:
[1] = system: Mammalian orthoreovirus 1; test: Antiviral activity against Reovirus 1 in african green monkey Vero cells assessed as protection against virus-induced cytopathicity; format: functional, organism-based; details: Mammalian orthoreovirus 1, Vero
Method in brief: (§1)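 Confluent cell monolayers inoculated with 100 CCID₅₀ virus. After 1-2 h adsorption, residual virus removed and cultures incubated with varying compound concentrations. Cytopathicity scored once it reached completion in untreated infected controls. EC₅₀ = dose reducing virus-induced cytopathogenicity by 50%.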

Influenza B virus [2] = test: Antiviral activity against influenza B virus in MDCK cells assessed as reduction of virus-induced cytopathicity by MTS method; format: functional, organism-based
[3] = molecular target: Human immunodeficiency virus type 1 reverse transcriptase (Human immunodeficiency virus 1, UniProt Q72547, L100I); test: Inhibition of HIV1 reverse transcriptase p66/p51 L100I mutant; details: read-out: IC50
Method in brief: (§2)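 Substrate was 0.5 µg poly(rA)/oligo(dT) 10:1 (0.3 µM 3′-OH ends) with 10 µM [³H]dTTP, at 37 °C. Acid-precipitable radioactivity was counted on GF/C filters after TCA washes.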

Influenza B virus [4] = test: Antiviral activity against influenza B virus in MDCK cells assessed as reduction of virus-induced cytopathicity by visual cytopathic effect scoring method; format: functional, organism-based
Influenza A virus [5] = test: Antiviral activity against influenza H1N1 virus in MDCK cells assessed as reduction of virus-induced cytopathicity by MTS method; format: functional, organism-based; details: Influenza A virus, H1N1, MDCK
[6] = system: Human immunodeficiency virus 1; test: Antiviral activity against HIV1 with reverse transcriptase L100I mutation in human CEM cells assessed as protection against virus-induced cytopathicity; format: functional, organism-based; details: Human immunodeficiency virus 1, CCRF-CEM
Method in brief: (§3)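 CEM cells (~3 × 10⁵ cells/mL) were infected with ~100 CCID₅₀ virus per mL and seeded with serial compound dilutions. After 4 days at 37 °C, syncytium (giant cell) formation was scored microscopically. EC₅₀ is the concentration giving 50% protection against virus cytopathicity.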

[7] = system: Human immunodeficiency virus 1; test: Antiviral activity against HIV1 with reverse transcriptase Y181C mutation in human CEM cells assessed as protection against virus-induced cytopathicity; format: functional, organism-based; details: Human immunodeficiency virus 1, CCRF-CEM; method in brief: as §3
Influenza A virus H3N2 [8] = test: Antiviral activity against influenza H3N2 virus in MDCK cells assessed as reduction of virus-induced cytopathicity by MTS method; format: functional, organism-based
[9] = system: Human immunodeficiency virus 1; test: Antiviral activity against HIV1 with reverse transcriptase K103N mutation in human CEM cells assessed as protection against virus-induced cytopathicity; format: functional, organism-based; details: Human immunodeficiency virus 1, CCRF-CEM; method in brief: as §3
[10] = molecular target: Human immunodeficiency virus type 1 reverse transcriptase (Human immunodeficiency virus 1, UniProt Q72547, Y181I); test: Inhibition of HIV1 reverse transcriptase p66/p51 Y181I mutant; details: read-out: IC50; method in brief: as §2
Sindbis virus = test: Antiviral activity against Sindbis virus in african green monkey Vero cells assessed as protection against virus-induced cytopathicity; format: functional, organism-based; method in brief: as §1
Coxsackievirus B4 [11] = test: Antiviral activity against Coxsackievirus B4 in human HeLa cells assessed as protection against virus-induced cytopathicity; format: functional, organism-based; details: Enterovirus B; method in brief: as §1
[12] = Cytotoxicity against human HEL cells assessed as drug level causing microscopically detectable alteration of normal cell morphology after 3 days; format: cell-based
Human alphaherpesvirus 1 [13] = test: Antiviral activity against thymidine kinase deficient and acyclovir resistant HSV1 KOS in human HEL cells assessed as protection against virus-induced cytopathicity; format: functional, organism-based; details: Human alphaherpesvirus 1, KOS
Human alphaherpesvirus 1 [14] = test: Antiviral activity against HSV1 KOS in human HEL cells assessed as protection against virus-induced cytopathicity; format: functional, organism-based; details: Human alphaherpesvirus 1, KOS
Felid alphaherpesvirus 1 = test: Antiviral activity against Feline herpesvirus in feline […] cells assessed as inhibition of virus-induced cytopathicity; format: functional, organism-based
[15] = system: Human immunodeficiency virus 1; test: Antiviral activity against HIV1 3B in human CEM cells assessed as protection against virus-induced cytopathicity after 4 days; format: functional, organism-based; details: Human immunodeficiency virus 1, 3B, CCRF-CEM, 96 h
Method in brief: (§4)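 CEM cells (~3 × 10⁵ cells/mL) infected with ~100 CCID₅₀ per mL of HIV-1 (IIIB) or HIV-2 (ROD), then seeded into wells containing compound dilutions. After 4 days at 37 °C, syncytium (giant cell) formation was examined microscopically. EC₅₀ = concentration protecting CEM cells from HIV cytopathicity by 50%.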

[16] = system: Vesicular stomatitis virus; test: Antiviral activity against VSV in human HEL cells assessed as protection against virus-induced cytopathicity; format: functional, organism-based
Influenza A virus [17] = test: Antiviral activity against influenza H1N1 virus in MDCK cells assessed as reduction of virus-induced cytopathicity by visual cytopathic effect scoring method; format: functional, organism-based
[18] = system: Human immunodeficiency virus 1; test: Antiviral activity against HIV1 with reverse transcriptase Y181I mutation in human CEM cells assessed as protection against virus-induced cytopathicity; format: functional, organism-based; details: Human immunodeficiency virus 1, CCRF-CEM; method in brief: as §3
[19] = Cytotoxicity against MDCK cells assessed as drug level causing microscopically detectable alteration of normal cell morphology; format: cell-based, Canis lupus familiaris; details: dog
[20] = Cytotoxicity against african green monkey Vero cells assessed as drug level causing microscopically detectable alteration of normal cell morphology after 3 days; format: cell-based; details: chlorocebus sabaeus
Method in brief: (§5)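 Serial compound dilutions added to confluent HeLa or Vero monolayers. MCC = minimum concentration causing microscopically detectable alteration of cell morphology after 3 days of incubation.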

[21] = Cytotoxicity against MDCK cells by MTS assay; format: cell-based, Canis lupus familiaris; details: dog
[22] = system: Human immunodeficiency virus 2; test: Antiviral activity against HIV2 ROD in human CEM cells assessed as protection against virus-induced cytopathicity after 4 days; format: functional, organism-based; details: Human immunodeficiency virus 2, ROD, CCRF-CEM, 96 h; method in brief: as §4
[23] = molecular target: Human immunodeficiency virus type 1 reverse transcriptase (Human immunodeficiency virus 1, UniProt Q72547, K103N); test: Inhibition of HIV1 reverse transcriptase p66/p51 K103N mutant; details: read-out: IC50; method in brief: as §2
[24] = Antiproliferative activity against human Molt4/C8 cells after 3 days; format: cell-based; details: MOLT-4, 72 h
Method in brief: (§6)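 Cells seeded at 5 × 10⁴ to 7.5 × 10⁴ cells/200 µL with or without serial compound dilutions; incubated at 37 °C for 2 days (L1210) or 3 days (Molt4/C8, CEM). Cell numbers counted with a Coulter counter. CC₅₀ = concentration reducing proliferation by 50% versus untreated controls, read from plots of cell number (% of control) against concentration. Means of at least two independent experiments.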

Vaccinia virus = test: Antiviral activity against Vaccinia virus Lederle in human HEL cells assessed as protection against virus-induced cytopathicity; format: functional, organism-based; details: Orthopoxvirus vaccinia
L1210 = test: Antiproliferative activity against mouse L1210 cells after 2 days; format: cell-based; details: L1210, 48 h; method in brief: as §6
[25] = system: Respiratory syncytial virus; test: Antiviral activity against RSV Long in human HeLa cells assessed as protection against virus-induced cytopathicity; format: functional, organism-based; method in brief: as §1
CCRF-CEM = test: Antiproliferative activity against human CEM cells after 3 days; format: cell-based; details: 72 h; method in brief: as §6
[26] = Cytotoxicity against human HeLa cells assessed as drug level causing microscopically detectable alteration of normal cell morphology after 3 days; format: cell-based; method in brief: as §5
Punta Toro virus = test: Antiviral activity against Punta Toro virus in african green monkey Vero cells assessed as protection against virus-induced cytopathicity; format: functional, organism-based; method in brief: as §1
[27] = system: Human immunodeficiency virus 1; test: Antiviral activity against HIV1 with reverse transcriptase Y188L mutation in human CEM cells assessed as protection against virus-induced cytopathicity; format: functional, organism-based; details: Human immunodeficiency virus 1, CCRF-CEM; method in brief: as §3
Human respirovirus 3 = test: Antiviral activity against Parainfluenza virus type 3 in african green monkey Vero cells assessed as protection against virus-induced cytopathicity; format: functional, organism-based; details: Human respirovirus 3, Vero; method in brief: as §1
[28] = Cytotoxicity against feline CRFK cells by MTS assay; format: cell-based, Felis catus; details: cat
[29] = molecular target: Human immunodeficiency virus type 1 reverse transcriptase (Human immunodeficiency virus 1, UniProt Q72547); test: Inhibition of HIV1 reverse transcriptase p66/p51; details: read-out: IC50
Human alphaherpesvirus 2 = test: Antiviral activity against HSV2 G in human HEL cells assessed as protection against virus-induced cytopathicity; format: functional, organism-based; details: Human alphaherpesvirus 2, strain G; method in brief: as §1
Influenza A virus H3N2 [30] = test: Antiviral activity against influenza H3N2 virus in MDCK cells assessed as reduction of virus-induced cytopathicity by visual cytopathic effect scoring method; format: functional, organism-based
Coxsackievirus B4 [31] = test: Antiviral activity against Coxsackievirus B4 in african green monkey Vero cells assessed as protection against virus-induced cytopathicity; format: functional, organism-based; details: Enterovirus B; method in brief: as §1
[32] = system: Vesicular stomatitis virus; test: Antiviral activity against VSV in human HeLa cells assessed as protection against virus-induced cytopathicity; format: functional, organism-based
Feline coronavirus = test: Antiviral activity against Feline coronavirus in feline […] cells assessed as inhibition of virus-induced cytopathicity; format: functional, organism-based; details: Alphacoronavirus 1

Cc1cc(C)cc(S(=O)(=O)c2c(C(=O)NCCC(N)=O)[nH]c3ccc(Cl)cc23)c1
EC50 [1]: > 20 µM | EC50 (Influenza B virus [2]): > 4 µM | IC50 [3]: 143 nM | EC50 (Influenza B virus [4]): > 4 µM | EC50 (Influenza A virus [5]): > 4 µM | IC50 [6]: 7 nM | IC50 [7]: 78 nM | EC50 (Influenza A virus H3N2 [8]): > 4 µM | IC50 [9]: 19 nM | IC50 [10]: 5.05 µM | EC50 (Sindbis virus): > 20 µM | EC50 (Coxsackievirus B4 [11]): > 4 µM | MCC at 72 h [12]: 20 µM | EC50 (Human alphaherpesvirus 1 [13]): > 4 µM | EC50 (Human alphaherpesvirus 1 [14]): > 4 µM | EC50 (Felid alphaherpesvirus 1): > 4 µM | EC50 [15]: 1 nM | EC50 [16]: > 4 µM | EC50 (Influenza A virus [17]): > 4 µM | IC50 [18]: > 1000 nM | MCC [19]: 20 µM | MCC at 72 h [20]: 100 µM | CC50 [21]: 9.7 µM | EC50 [22]: > 10 µM | IC50 [23]: 351 nM | IC50 [24]: 9 µM | EC50 (Vaccinia virus): > 4 µM | IC50 (L1210): 26 µM | EC50 [25]: > 4 µM | IC50 (CCRF-CEM): 16 µM | MCC at 72 h [26]: 20 µM | EC50 (Punta Toro virus): > 20 µM | IC50 [27]: ≥ 1000 nM | EC50 (Human respirovirus 3): > 20 µM | CC50 [28]: 1.7 µM | IC50 [29]: 27 nM | EC50 (Human alphaherpesvirus 2): > 4 µM | EC50 (Influenza A virus H3N2 [30]): > 4 µM | EC50 (Coxsackievirus B4 [31]): 12 µM | EC50 [32]: > 4 µM | EC50 (Feline coronavirus): > 4 µM

Cc1cc(C)cc(S(=O)(=O)c2c(C(=O)NCCS(N)(=O)=O)[nH]c3ccc(Cl)cc23)c1
EC50 [1]: 20 µM | EC50 (Influenza B virus [2]): > 4 µM | IC50 [3]: 25 nM | EC50 (Influenza B virus [4]): > 4 µM | EC50 (Influenza A virus [5]): > 4 µM | IC50 [6]: 1.2 nM | IC50 [7]: 230 nM | EC50 (Influenza A virus H3N2 [8]): > 4 µM | IC50 [9]: 40 nM | IC50 [10]: > 40 µM | EC50 (Sindbis virus): 20 µM | EC50 (Coxsackievirus B4 [11]): > 4 µM | MCC at 72 h [12]: 20 µM | EC50 (Human alphaherpesvirus 1 [13]): > 4 µM | EC50 (Human alphaherpesvirus 1 [14]): > 4 µM | EC50 (Felid alphaherpesvirus 1): > 4 µM | EC50 [15]: 1.4 nM | EC50 [16]: > 4 µM | EC50 (Influenza A virus [17]): > 4 µM | IC50 [18]: > 1000 nM | MCC [19]: 20 µM | MCC at 72 h [20]: 100 µM | CC50 [21]: 7.9 µM | EC50 [22]: > 10 µM | IC50 [23]: 584 nM | IC50 [24]: 12 µM | EC50 (Vaccinia virus): > 4 µM | IC50 (L1210): 20 µM | EC50 [25]: > 4 µM | IC50 (CCRF-CEM): 14 µM | MCC at 72 h [26]: 20 µM | EC50 (Punta Toro virus): 20 µM | IC50 [27]: > 1000 nM | EC50 (Human respirovirus 3): > 20 µM | CC50 [28]: 8.5 µM | IC50 [29]: 0.4 nM | EC50 (Human alphaherpesvirus 2): > 4 µM | EC50 (Influenza A virus H3N2 [30]): > 4 µM | EC50 (Coxsackievirus B4 [31]): 9 µM | EC50 [32]: > 4 µM | EC50 (Feline coronavirus): > 4 µM

O=C1Nc2ccc(Cl)cc2[C@@](C#CC2CC2)(C(F)(F)F)O1 [EFAVIRENZ]
IC50 [6]: 22 nM | IC50 [7]: 160 nM | IC50 [9]: 130 nM | IC50 [18]: 12 nM | IC50 [27]: 760 nM

Cc1ccnc2c1NC(=O)c1cccnc1N2C1CC1 [NEVIRAPINE]
IC50 [6]: 60 nM | IC50 [7]: 11000 nM | IC50 [9]: 2900 nM | IC50 [18]: > 10000 nM | IC50 [27]: > 10000 nM
